Screening data from PubChem BioAssay.
This is a sample that favours compounds with a hit; in the whole collection about 3.5% have one here.
MEKK2 WT-MEK5 – raises or lowers MEK5 binding to wildtype human MEKK2 PB1 domain. 1.1% of 290,000 active. binding response (% of control), % at 10 µM. bead flow cytometry, Alexa488-MEK5 binding to MEKK2 WT; actives lie on both sides. Q9Y2U5; in the data active = binding response below about 67% or above about 130%
MEKK3 PB1 HTS – raises or lowers MEK5 binding to the human MEKK3 PB1 domain | Q99759 | bead-based flow cytometry, Alexa488-MEK5 binding to MEKK3; actives lie on both sides; 0 = blocked by unlabeled MEK5, 100 = vehicle | binding response (% of control), % at 10 µM | 1.4% of 290,000 active | AID 1529;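 active = binding response more than 3 SD above or below the average of its plate-row segment, actives on both sides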;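 also: Alexa488 bead fluorescence after subtracting the streptavidin-only scavenger bead signal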
Target sequence (Q99759 whole entry, looked up, the tested form may be a part): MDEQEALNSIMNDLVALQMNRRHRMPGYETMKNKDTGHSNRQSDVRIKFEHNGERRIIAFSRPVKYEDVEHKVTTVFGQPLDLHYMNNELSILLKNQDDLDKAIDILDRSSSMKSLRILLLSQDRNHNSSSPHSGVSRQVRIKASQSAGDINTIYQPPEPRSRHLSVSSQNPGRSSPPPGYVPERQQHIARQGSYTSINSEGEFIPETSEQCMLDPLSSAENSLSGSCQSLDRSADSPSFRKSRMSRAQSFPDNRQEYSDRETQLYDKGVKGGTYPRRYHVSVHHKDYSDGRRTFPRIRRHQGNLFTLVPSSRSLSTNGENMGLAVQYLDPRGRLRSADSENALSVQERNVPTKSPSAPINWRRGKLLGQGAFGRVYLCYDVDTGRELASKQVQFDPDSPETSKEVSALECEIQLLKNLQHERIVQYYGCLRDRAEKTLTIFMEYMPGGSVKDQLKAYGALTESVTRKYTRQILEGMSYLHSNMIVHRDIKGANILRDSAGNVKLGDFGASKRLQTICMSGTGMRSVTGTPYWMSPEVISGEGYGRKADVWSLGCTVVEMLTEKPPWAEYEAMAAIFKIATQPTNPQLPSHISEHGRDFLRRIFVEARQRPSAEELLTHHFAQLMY
ABCB1 inh – blocks JC-1 efflux by human ABCB1 transporter; inhibition, % at 6.6 µM; CCRF-Adr cells, flow cytometry; P08183; 0.067% of 190,000 active; in the data active = inhibition above about 40%;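 also: 0% = vehicle and 100% = reference inhibitor; higher value means more JC-1 retained so stronger ABCB1 efflux block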
ABCG2 block – inhibitors of human ABCG2 transporter, ABCB1 counter-screen | 0.1% of 190,000 active | IgMXP3 cells, JC-1 efflux, flow cytometry | inhibition, % at 6.6 µM;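 active = inhibition above 80%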;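 also: 0% = DMSO and 100% = nicardipine control wells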
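Test system: IgMXP3 cells (ABCG2) mixed with DDAO far-red-labelled CCRF-Adr cells (ABCB1). Reagent: JC-1 transporter substrate. Compound dosing: single test compound dose, 6.6 µM final. Times: 10 min compound exposure, 25 °C. Detection: flow cytometry of retained JC-1 fluorescence. Read-out basis: efflux inhibition in percent versus controls. Controls: nicardipine and DMSO wells.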
WT yeast gro inh – growth inhibition of WT yeast, mitochondrial fusion screen. mitochondrial fusion phenotypic screen, WT strain. inhibition, % at 10 µM. 2.1% of 190,000 active; in the data active = inhibition above about 58%; tested in S. cerevisiae
MEKK2mut PB1 HTS – signal of MEK5 binding to mutant human MEKK2 PB1 domain; bead flow cytometry, Alexa488-MEK5 binding to MEKK2 mutant; percent response, % at 10 µM; 0.35% of 290,000 active; AID 1530; in the data active = percent response above about 24%, passing the limit was not always enough
MEKK2wt confirm – raises or lowers MEK5 binding to wildtype human MEKK2, retest; bead flow cytometry, Alexa488-MEK5 binding to MEKK2 WT; actives lie on both sides; 2.4% of 5,900 active; binding response (% of control), % at 10 µM; shares compounds with MEKK3 PB1 HTS; in the data active = binding response below about 16% or above about 210%; inactive = in between
MEKK2mut confirm – signal of MEK5 binding to mutant human MEKK2, retest | bead flow cytometry, Alexa488-MEK5 binding to MEKK2 mutant | percent response, % at 10 µM | 2% of 5,900 active | AID 1893 | shares compounds with MEKK3 PB1 HTS; in the data active = percent response mostly above about 71%, no sharp cut-off; inactive = mostly below about 38%;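 also: higher means compound restores mutant binding toward wildtype level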
MEKK3-MEK5 inh – MEKK3-MEK5 PB1 inhibition, single concentration confirmation. binding response (% of control), % at 10 µM. 1.8% of 5,900 active. AID 1894. shares compounds with MEKK3 PB1 HTS. bead flow cytometry, Alexa488-MEK5 binding to MEKK3; stronger effect = lower value;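 active = binding response below 72% of control, or above a set upper limit, though filed actives all read lower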;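 also: 100% = DMSO only wells and 0% = binding blocked by excess unlabeled MEK5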
* marks the source's active call; other numbers are inactive results; · = no result given; [ ] = remark or other dose.

SMILES | MEKK2 WT-MEK5 | MEKK3 PB1 HTS | ABCB1 inh | ABCG2 block | WT yeast gro inh | MEKK2mut PB1 HTS | MEKK2wt confirm | MEKK2mut confirm | MEKK3-MEK5 inh
COc1ccc(OC)c(NS(=O)(=O)c2c(C(=O)N3CCCCCC3)c(C)n(C)c2C)c1 | 102.0 | 99.0 | · | · | · | -2.0 | · | · | ·
CSC(=S)N/N=C/c1ccccc1 | 95.0 | 95.0 | -0.2 | 0.3 | 50.4 | -5.0 | · | · | ·
CCCCNC(=O)CSc1nc2ccccc2c(=O)n1CCNC(C)=O | 98.0 | 104.0 | 0.3 | 1.7 | 1.6 | 4.0 | · | · | ·
COc1ccc(CSc2ncn[nH]2)cc1[N+](=O)[O-] | 97.0 | 100.0 | 2.0 | 26.2 | -8.4 | 0.0 | · | · | ·
C/C(=N\NC(=O)c1nnn(-c2nonc2N)c1-c1ccc2c(c1)OCO2)c1ccc(C)cc1 | 100.0 | 99.0 | · | · | · | 0.0 | · | · | ·
Cc1cc2c(ncn2Cc2ccccc2)c([N+](=O)[O-])c1C | 101.0 | 100.0 | 0.7 | 5.9 | 24.0 | 1.0 | · | · | ·
O=C(NCCSc1ccccn1)c1ccc(Cl)cc1 | 91.0 | 98.0 | -2.3 | 12.5 | -9.6 | 0.0 | · | · | ·
CCCCCCN=CC1=C(O)CC(C)(C)CC1=O | 0.0*[inhibitor] | 0.0*[inhibitor] | -0.2 | -0.7 | 21.9 | -32.0 | 99.0 | -3.0 | 93.0
CC12CC(c3ccccc3O1)C(C(=O)NCc1ccccc1)C(=O)N2 (stereo not drawn) | 87.0 | 81.0*[inhibitor] | 1.6 | 7.4 | -4.4 | -6.0 | 82.0 | -10.0 | 87.0
Cc1ccc(C(=O)N/C(=C\c2cccs2)C(=O)NCCCn2ccnc2)cc1 | 93.0 | 108.0 | 0.1 | 0.3 | -11.5 | -1.0 | · | · | ·
CC(=O)Oc1ccc2ccccc2c1C(NC(=O)Cc1ccccc1)c1ccc(Cl)cc1 (stereo not drawn) | 92.0 | 95.0 | 0.5 | 0.9 | 14.7 | -8.0 | · | · | ·
CCN(CC)CC(=O)Nc1ccc2c(c1)N(C(=O)CN(CC)CC)c1ccccc1CC2 | 99.0 | 94.0 | · | · | 10.1 | 0.0 | · | · | ·
Cc1ccc(C)c(N2CCN(c3cnn(-c4nc5ccccc5s4)c(=O)c3Cl)CC2)c1 | 107.0 | 143.0* | 3.0 | 8.7 | 3.6 | 1.0 | 109.0 | 12.0 | 108.0
O=C(CSc1nc2ccccc2s1)Nc1ccc2c(c1)OCO2 | 104.0 | 158.0* | -0.1 | 2.0 | 0.6 | 1.0 | 99.0 | -3.0 | 102.0
N/C(=N\OC(=O)c1cccc2ccccc12)c1ccncc1 | 103.0 | 107.0 | · | · | · | 9.0 | · | · | ·
CC(=O)N(C)C1=C(N2CCOCC2)C(=O)c2ccccc2C1=O | 90.0 | 90.0 | -0.7 | -1.8 | 16.2 | -5.0 | · | · | ·
Clc1ccc(NC2(c3nnnn3C3CCCCC3)CCCCC2)cc1 | 104.0 | 103.0 | 2.5 | 25.1 | -8.3 | -1.0 | · | · | ·
CCN(CC)S(=O)(=O)c1cccc(C(=O)NCCCn2ccnc2)c1 | 106.0 | 100.0 | · | · | · | 5.0 | · | · | ·
O=C(Nn1c(O)c(C=C2N=c3ccccc3=N2)sc1=S)c1ccc(Cl)cc1 | · | · | -0.4 | -1.0 | 4.2 | · | · | · | ·
O=C(CSc1nc2cc(Cl)ccc2s1)NC(=O)NCc1ccco1 | 85.0 | 81.0*[inhibitor] | -0.1 | 0.1 | 8.6 | -11.0 | 99.0 | -1.0 | 100.0
CCOC(=O)C1(C)/C(=N/Nc2ccccc2Cl)C(=O)C(=O)N1c1ccccc1 (stereo not drawn) | 95.0 | 101.0 | -0.7 | -1.1 | 33.5 | 2.0 | · | · | ·
O=S(=O)(c1ccc(F)cc1)c1nc(-c2ccco2)oc1Nc1ccc(F)cc1 | 105.0 | 137.0* | 1.5 | 10.9 | 1.8 | 0.0 | 94.0 | -4.0 | 98.0
CN(C)c1ccc(/C=C/C=C2/SC(=S)N(c3ccccc3)C2=O)cc1 | · | 0.0*[inhibitor] | 1.5 | 5.7 | 21.8 | · | 39.0 | -28.0 | 69.0*
C=CCOc1ccc(/C=N/N2C(=O)C(CC(=O)Nc3ccc(F)cc3F)SC2=NC)cc1 (stereo not drawn) | 101.0 | 128.0* | 1.1 | 11.3 | 6.3 | 0.0 | 102.0 | 0.0 | 106.0
CCOC(=O)c1c(NC(=O)c2nn(C)cc2[N+](=O)[O-])sc(C)c1C | 98.0 | 104.0 | -0.4 | -0.3 | 9.0 | -10.0 | · | · | ·
SMILES | MEKK2 WT-MEK5 | MEKK3 PB1 HTS | ABCB1 inh | ABCG2 block | WT yeast gro inh | MEKK2mut PB1 HTS | MEKK2wt confirm | MEKK2mut confirm | MEKK3-MEK5 inh
CC1(C)CC(C)(O)N(Cc2ccccc2)C(=S)N1 (stereo not drawn) | 112.0 | 133.0* | 0.5 | 6.6 | -0.8 | 1.0 | 101.0 | 2.0 | 101.0
CN(C)c1ccc(NS(=O)(=O)c2ccc(Cl)cc2)cc1 | 102.0 | 135.0* | -1.3 | -8.5 | -2.0 | 3.0 | 99.0 | -3.0 | 97.0
Cn1c(=O)c(/C=C/c2ccc(F)cc2)nc2ccccc21 | 55.0*[inhibitor] | 81.0 | 0.5 | 2.0 | 29.5 | -10.0 | 78.0 | -7.0 | 97.0
CCCCn1ccnc1C(=O)c1ccc(S(=O)(=O)N(CCOC)CCOC)cc1 | · | · | 0.6 | 2.7 | 1.0 | · | · | · | ·
O=C(Nc1ccccc1C(=O)NCCCN1CCOCC1)c1ccccc1 | 99.0 | 100.0 | · | · | · | -2.0 | · | · | ·
CC(C)c1[nH]c(=O)c(C#N)c2c1CSC(C)(C)C2 | 3.0*[inhibitor] | 3.0*[inhibitor] | -0.2 | 0.0 | 3.7 | -14.0 | 100.0 | -4.0 | 98.0
O=C(Cc1c[nH]c2ccccc12)N/N=C/c1ccc(F)cc1 | 103.0 | 139.0* | 0.4 | 24.0 | 18.4 | 0.0 | 101.0 | -6.0 | 100.0
COc1cc(CNC(C)c2ccccc2)cc(Br)c1OCc1ccc(F)cc1 (stereo not drawn) | 223.0* | 109.0 | · | · | · | 23.0 | 186.0 | 50.0 | 113.0
CCOc1cccc2sc(N(CCCN(C)C)C(=O)c3ccc(C(=O)c4ccccc4)cc3)nc12 | 161.0* | 108.0 | · | · | · | 35.0* | 154.0 | 23.0 | 105.0
CCC1=NN2C(=N)/C(=C\c3ccc(SCc4ccco4)o3)C(=O)N=C2S1 | 106.0 | 106.0 | 0.1 | -0.5 | 26.4 | 0.0 | · | · | ·
CCOc1cc(CNCc2ccccc2)ccc1OCc1ccc(Cl)cc1 | 160.0* | 99.0 | · | · | · | 22.0 | 170.0 | 36.0 | 105.0
O=C(NC1CCCCCC1)c1ccco1 | 105.0 | 104.0 | · | · | · | 6.0 | · | · | ·
O=C(N/N=C/c1ccccc1)NC1CCCCC1 | 102.0 | 67.0*[inhibitor] | 0.3 | 2.4 | -1.4 | 0.0 | 95.0 | -4.0 | 93.0
CCc1cccc2c(C(=O)C(F)(F)F)cn(CC(=O)N3CCOCC3)c12 | 124.0 | 147.0* | 0.8 | 0.0 | 3.8 | 6.0 | 105.0 | 2.0 | 107.0
